Laboratory results published in article PMC5835461 (Journal of Diabetes Investigation, 2017).

What was measured:
[1] = Pharmacokinetics: free serum IAsp concentration; assay type: in vivo, human (Japanese patients with type 1 diabetes); conditions: Japanese T1D patients; 0.2 U/kg single s.c. dose; least squares mean
Method in brief: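 Randomized, double-blind crossover with 3–12 days between dosing visits. After an overnight fast, patients received 0.2 U/kg subcutaneously into the lower abdominal wall. A euglycemic clamp held BG at 5.5 mmol/L, with sampling from 10 min pre-dose to 12 h post-dose. Free serum IAsp (PEG-precipitated) was measured by validated ELISA (LLOQ 10 pmol/L). Times were taken from raw individual profiles and analysed by linear mixed model.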

[2] = test system: Japanese patients with type 1 diabetes; test: Safety assessments; assay type: in vivo, human; conditions: Japanese T1D patients; 0.2 U/kg single s.c. dose
Method in brief: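 Monitored through screening, two single 0.2 U/kg subcutaneous dosing visits and follow-up 7–21 days after second dose. Covered adverse events, injection site reactions, hypoglycemia, safety laboratory parameters, vital signs, physical examination and ECG. Hypoglycemia counted as confirmed if severe (third-party assistance) or plasma glucose <3.1 mmol/L. Summary statistics covered all patients receiving at least one dose.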

**Q.** Which “t Early 50% Cmax” value [1] does the source give for insulin aspart [IAsp] here?
**A.** 29.3 min

**Q.** What about the t max [1] of the same substance?
**A.** 68.7 min

**Q.** And the “Confirmed hypoglycemic episodes or injection site reactions” value [2]?
**A.** No confirmed hypoglycemic episodes or injection site reactions

**Q.** What about the Serious adverse events [2] of the same substance?
**A.** no serious adverse events

**Q.** And the Tolerability [2]?
**A.** well tolerated
